The record followed here is PubChem BioAssay.

The nature of test [1]: S. cerevisiae growth inhibition in permissive medium (OD615), pilot counter-assay for S. cerevisiae lifespan shortening project, permissive growth control (AID 705;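 active = growth inhibition above 25% in both replicates, a cutoff set 3 SD above the mean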). As to conditions: OD615, 24 h, at 10 µM, stronger effect = higher value. In a few lines:
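Test system: Saccharomyces cerevisiae strain carrying genetically modified DeaD replicative-lifespan system; buffer or medium: SC raffinose/galactose permissive medium; dosing: one dose 10 µM, DMSO 0.25% final; times: 24 h exposure, 30 °C; measured by: OD at 615 nm; read-out basis: growth inhibition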

Test [2] in a line: S. cerevisiae growth inhibition in restrictive medium, OD615, pilot screen, restrictive growth control, yeast lifespan reduction project (AID 706;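 active = growth inhibition above a set limit, 3 SD over mean compound inhibition, in both replicates, cut at about 43% in these data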;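 also: modified DeaD lifespan yeast strain shifted to restrictive glucose medium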). The note with it: OD615, 48 h, at 10 µM, stronger effect = higher value. In a few lines:
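material = engineered S. cerevisiae DeaD strain | buffer or medium = glucose-based CSMM-D restrictive medium | dosing = one concentration, 10 µM final, 0.25% DMSO | schedule = 4 h pre-growth plus 48 h compound exposure, 30 °C | detection = OD615 absorbance reading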

Test [3] in a line: doxorubicin toxicity protection in MRP-1 cells – H69AR cells, CellTiter-Glo, duplicate, MRP-1 activator project, pilot screen (AID 807).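 Also: compound pretreatment 18-22 h then 72 h combined with doxorubicin; 0% = doxorubicin alone and 100% = vehicle without doxorubicin.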 As to conditions: H69AR viability with doxorubicin, CellTiter-Glo luminescence; at 10 µM; stronger effect = higher value. (In ATP-based viability assays light output follows the ATP content of the culture.)
Test [4] can be described thus: viability of HCT116 without oncogenic beta-catenin – human colon tumor cells, pilot screen (AID 823;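 active = cell viability at or below a set limit in both duplicate runs, the limit being the all-compound median minus 4 SD, cut at about 23% in these data, passing the limit was not always enough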;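 also: 0% = wells killed by 20 µM Hyamine and 100% = untreated DMSO cell wells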). As to conditions: HCT116 beta-catenin knockout viability, CellTiter-Glo, 60 h; at 10 µM; stronger effect = lower value.
A short description of test [5]: viability of PTEN-null HCT116 cells – cell-based, HCT116 clonal line, CellTiter-Glo, pilot screen (AID 824;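 active = viability at or below 27.92% in each of two runs, the all-compound median minus 4 SD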;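 also: 0% = 20 µM Hyamine control and 100% = vehicle cell control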). As to conditions: HCT116 PTEN-deleted viability, 60 h, at 10 µM, stronger effect = lower value.
A short description of test [6]: RAM pathway blockade in budding yeast – dse1pr::URA3 reporter, 5-FOA selection, pilot screen (AID 869;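 active = inhibition over a set limit, the all-compound mean plus 3 SD, in both replicate runs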;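 also: 0% = DMSO wells with no growth and 100% = 10 µM 1-NA-PP1 with full growth; RAM network block rescues cells from 5-FOA so hits raise OD615 growth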). The note with it: S. cerevisiae dse1pr::URA3 5-FOA growth, OD615, 2 d; at 10 µM; stronger effect = higher value; strain carries analog-sensitive mutant Cbk1 kinase.
Test [7] is described as follows: RAM signaling pathway blockade in yeast – S. cerevisiae, Pdr1DBD-CYC8 efflux-inhibited sensitized strain, primary screen (AID 1298;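 active = RAM network inhibition above 8.4% in each of two replicates, 3 SD over the compound average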;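 also: 0% = DMSO untreated cells without growth and 100% = 10 µM 1-NA-PP1 full growth; higher means more yeast growth rescued from 5-FOA killing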). As to conditions: S. cerevisiae cbk1-as DSE1-URA3 strain, 5-FOA growth OD615, 2 d; at 50 µM; stronger effect = higher value.

Values without a mark were called inactive. Inconclusive results are not listed. Active and inactive are the calls of the source.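 The calls were made as follows, unless noted: active = viability increase at or above a cutoff of the median across tested compounds plus 3 SD (cut at about 8.5% in these data, passing the limit was not always enough); inconclusive = some gains above the cutoff, reason not given; inactive = the rest.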

What is called viability is a read-out of living cells in per cent, often relative to untreated cells. Broadly, the inhibition is the relative decrease from the control value, in per cent. For the compound `COc1ccc(-n2ncc3c(N4CCN(c5cc(C)ccc5C)CC4)ncnc32)cc1`, the growth inhibition is -8.7% in test [1] and 4.27% in test [2]. In addition, the viability increase in test [3] is -4.46%. The values for the viability in test [4] and in test [5] were 61.3% and 68%, respectively. Further, the inhibition in test [6] was 2.01%. For the same compound, the RAM network inhibition in test [7] is 3.49%.

Consider `CCCCN(C)C(=O)c1ccc2c(c1)N(CC)C(=O)c1ccccc1S2(=O)=O`, for which the growth inhibition was -2.31% in test [1] and 3.19% in test [2]. Also, in test [3], the viability increase was -1.45%. The viability in test [4] was 87.8%; in test [5], 91.2%. In addition, the inhibition in test [6] is 1.74%. The RAM network inhibition in test [7] was 4.11%.

Consider `CCn1nc(C(=O)OCC(=O)c2ccc3c(c2)OCCO3)c2ccccc2c1=O`, for which the growth inhibition in test [1] was -8.66%; in test [2], -8.03%. For the same compound, the viability increase in test [3] was -3.31%. Moreover, the viability in test [4] is 89.9%; in test [5], 90.3%. The inhibition in test [6] is 1.78%. Besides, the RAM network inhibition in test [7] is 3.16%.

Take `Cn1c(=O)c2c(SCC(=O)N3CCN(c4ccccc4)CC3)nc(C3CC3)nc2n(C)c1=O`: the growth inhibition in test [1] was 10.6%; in test [2], -3.49%. Besides, the viability increase in test [3] was -2.93%. The viability in test [4] is 82.5%; in test [5] it was 79.8%. Moreover, the inhibition in test [6] was 3.71%. In addition, the RAM network inhibition in test [7] was 6.69%.

`CCOC(=O)N1CCN(c2c(NCc3ccccn3)c(=O)c2=O)CC1`: the growth inhibition in test [1] is 8.16%; in test [2] it was 18.2%. For the same compound, in test [3], the viability increase was -1.44%. Also, the viability in test [4] was 103%; in test [5] it was 96%. The inhibition in test [6] was 1.28%. In test [7], the RAM network inhibition is 1.45%.

Turning to `CCCCOc1ccc(CN2CCC(O)CC2)cc1`, the values for the growth inhibition in test [1] and in test [2] were -18.6% and -6.13%, respectively. The viability increase in test [3] was -0.47%. Also, the viability in test [4] was 90.9%; in test [5], 100%. In test [6], the inhibition is 1.06%. For the same compound, the RAM network inhibition in test [7] is 2.2%.

For the compound `Cc1ccc(OCC(=O)n2nc(C)cc2C)c(Br)c1`, the growth inhibition in test [1] is -17.8%; in test [2], -0.465%. Moreover, the viability increase in test [3] was -2.35%. Besides, the viability in test [4] was 93.9%; in test [5] it was 94.3%. For the same compound, the inhibition in test [6] was 0.89%. Besides, the RAM network inhibition in test [7] is 0.1%.

Regarding `CCOC(=O)c1ccccc1NC(=O)CN(c1ccccc1OCC)S(C)(=O)=O`, the growth inhibition is 2.85% in test [1] and 1.95% in test [2]. Further, the viability increase in test [3] was -1.57%. For the same compound, the viability in test [4] was 96.4%; in test [5] it was 98%. In test [6], the inhibition is 1.1%. Moreover, the RAM network inhibition in test [7] is 2.46%.

For `CCOC(=O)N1CCN(C(=O)c2oc(=O)c3ccccc3c2-c2ccc(C)cc2)CC1`, the growth inhibition in test [1] was -8.36%; in test [2] it was -8.23%. Besides, the viability increase in test [3] was 1.15%. Further, the viability is 96.2% in test [4] and 102% in test [5]. Further, the inhibition in test [6] was 1.23%. For the same compound, the RAM network inhibition in test [7] is 3.87%.

Consider `CCOc1ccc(C2c3c(oc4cc(C)c(C)cc4c3=O)C(=O)N2CCCN(C)C)cc1OC` (stereo unspecified), for which the growth inhibition in test [1] was -3.33%; in test [2], -1.7%. Further, in test [3], the viability increase was -1.6%. The figures for the viability in test [4] and in test [5] were 108% and 98%, respectively. Also, the inhibition in test [6] was -0.13%. Moreover, in test [7], the RAM network inhibition was -0.66%.

Take `C=CCOC(=O)C1=C(C)N=C2SCCC(=O)N2C1c1ccc(OC(=O)c2ccco2)cc1` (stereo unspecified): the results for the growth inhibition in test [1] and in test [2] were 5.35% and 24.3%, respectively. Also, the viability increase in test [3] is -0.72%. The viability in test [4] is 94.2%; in test [5] it was 85.8%. Further, the inhibition in test [6] was 1.94%. The RAM network inhibition in test [7] was 5.69%.

For `O=C(CSCc1ccc(Cl)cc1)c1ccco1`, the growth inhibition in test [1] is -9.9%; in test [2], 0.15%. In addition, in test [3], the viability increase is 0.59%. The values for the viability in test [4] and in test [5] were 96.5% and 89.8%, respectively. Moreover, in test [6], the inhibition is 0.695%. In addition, the RAM network inhibition in test [7] was 2.59%.

Consider `Nc1ccc2nc(-c3ccc(Cl)cc3)[nH]c2c1`, for which the results for the growth inhibition in test [1] and in test [2] were -13% and -10.7%, respectively. In addition, the viability increase in test [3] was -8.6%. Also, the viability was 73.4% in test [4] and 75.3% in test [5]. In addition, the inhibition in test [6] was 0.935%. Further, the RAM network inhibition in test [7] was 4.58%.

On to `CC(=O)Nc1ccc(OCC=C(Cl)Cl)cc1`, for which the growth inhibition is 2.81% in test [1] and 5.66% in test [2]. In addition, the viability increase in test [3] was 1.02%. Besides, the viability was 97.2% in test [4] and 102% in test [5]. Also, the inhibition in test [6] is 0.805%. Besides, the RAM network inhibition in test [7] is 1.16%.

With `Cc1ccc2oc(=O)c3cc(C(=O)NCc4ccco4)sc3c2c1`, the growth inhibition in test [1] and in test [2] was -8.27% throughout. Besides, the viability increase in test [3] was -2.9%. For the same compound, the viability was 102% in test [4] and 96.6% in test [5]. The inhibition in test [6] is 3.86%. Besides, the RAM network inhibition in test [7] is 2.71%.

As to `Cn1nc(-c2ccc(Cl)cc2)c2cc(C(=O)NCCCN3CCCC3)sc21`, the growth inhibition in test [1] was -5.71%; in test [2], 4.49%. In addition, the viability increase in test [3] is -8.31%. Further, the viability in test [4] was 2.27% (active); in test [5], 1.95% (active). Besides, the inhibition in test [6] was 1.23%. The RAM network inhibition in test [7] was 0.73%.

On to `Cc1ccc(N2C(=O)CC(N3CCN(C4CCc5ccccc5C4)CC3)C2=O)cc1` (stereo unspecified), for which the growth inhibition was -2.06% in test [1] and 1.44% in test [2]. Also, the viability increase in test [3] was -2.69%. Besides, the viability in test [4] was 102%; in test [5], 98.2%. The inhibition in test [6] was 0.215%. In addition, the RAM network inhibition in test [7] is 6.5%.

On to `O=C(c1oc(=O)c2ccccc2c1-c1ccccc1)N1CCN(C2CCCCC2)CC1`, for which the growth inhibition in test [1] is -7.33%; in test [2], -0.045%. The viability increase in test [3] was -1.86%. Also, the viability is 95.5% in test [4] and 97.4% in test [5]. Besides, in test [6], the inhibition was 1.16%. For the same compound, in test [7], the RAM network inhibition is 6.22%.
